Reference: ChEMBL document CHEMBL2434944, “Novel acetamidothiazole derivatives: synthesis and in vitro anticancer evaluation” (Eur J Med Chem, 2013)

Assays:
[1] = system: A498; assay: Growth inhibition of human A498 cells assessed as cell growth at 10^-5 M after 48 hrs by sulforhodamine B assay relative to control; assay type: functional; settings: A498, 48 h, read-out: Activity
In short: (§1)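 NCI-60 single-dose screen at 10^-5 M. Cells grown in RPMI 1640 with 5% FBS and 2 mM L-glutamine, plated at 5,000–40,000 cells/well according to doubling time, and preincubated 24 h at 37°C, 5% CO2. Compound dissolved in DMSO and added. Exposure 48 h. Adherent cells fixed with cold TCA (10% final), suspension cells with 16% final TCA. Read-out is 0.4% SRB staining, dye solubilised in 10 mM Tris, absorbance at 515 nm. Percent growth is calculated against the time-zero plate and untreated control.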

[2] = system: SK-OV-3; assay: Growth inhibition of human SKOV3 cells assessed as cell growth at 10^-5 M after 48 hrs by sulforhodamine B assay relative to control; assay type: functional; settings: SK-OV-3, 48 h, read-out: Activity; in short: as §1
[3] = system: OVCAR-5; assay: Growth inhibition of human OVCAR5 cells assessed as cell growth at 10^-5 M after 48 hrs by sulforhodamine B assay relative to control; assay type: functional; settings: OVCAR-5, 48 h, read-out: Activity; in short: as §1
[4] = system: UACC-257; assay: Growth inhibition of human UACC257 cells assessed as cell growth at 10^-5 M after 48 hrs by sulforhodamine B assay relative to control; assay type: functional; settings: UACC-257, 48 h, read-out: Activity
In short: (§2)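 NCI-60 single-dose screen, 10^-5 M final. Cells grown in RPMI 1640 with 5% FBS and 2 mM L-glutamine, seeded at 5,000–40,000 cells/well by doubling time. Preincubated 24 h at 37°C, 5% CO2. Compound in DMSO, diluted in medium with gentamicin, then 48 h exposure. Fixed with cold TCA, SRB stained, A515 read. Percent growth vs untreated control, time-zero plate corrected.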

[5] = system: SK-MEL-5; assay: Growth inhibition of human SK-MEL-5 cells assessed as cell growth at 10^-5 M after 48 hrs by sulforhodamine B assay relative to control; assay type: functional; settings: SK-MEL-5, 48 h, read-out: Activity; in short: as §1
[6] = system: SK-MEL-28; assay: Growth inhibition of human SK-MEL-28 cells assessed as cell growth at 10^-5 M after 48 hrs by sulforhodamine B assay relative to control; assay type: functional; settings: SK-MEL-28, 48 h, read-out: Activity; in short: as §1
[7] = system: SK-MEL-2; assay: Growth inhibition of human SK-MEL-2 cells assessed as cell growth at 10^-5 M after 48 hrs by sulforhodamine B assay relative to control; assay type: functional; settings: SK-MEL-2, 48 h, read-out: Activity; in short: as §1
[8] = system: M14; assay: Growth inhibition of human M14 cells assessed as cell growth at 10^-5 M after 48 hrs by sulforhodamine B assay relative to control; assay type: functional; settings: M14, 48 h, read-out: Activity; in short: as §1
[9] = system: Malme-3M; assay: Growth inhibition of human MALME-3M cells assessed as cell growth at 10^-5 M after 48 hrs by sulforhodamine B assay relative to control; assay type: functional; settings: read-out: Activity; in short: as §1
[10] = system: SNB-75; assay: Growth inhibition of human SNB75 cells assessed as cell growth at 10^-5 M after 48 hrs by sulforhodamine B assay relative to control; assay type: functional; settings: SNB-75, 48 h, read-out: Activity; in short: as §1
[11] = system: SNB-19; assay: Growth inhibition of human SNB19 cells assessed as cell growth at 10^-5 M after 48 hrs by sulforhodamine B assay relative to control; assay type: functional; settings: SNB-19, 48 h, read-out: Activity; in short: as §1
[12] = system: SW-620; assay: Growth inhibition of human SW620 cells assessed as cell growth at 10^-5 M after 48 hrs by sulforhodamine B assay relative to control; assay type: functional; settings: SW-620, 48 h, read-out: Activity; in short: as §2
[13] = system: HT-29; assay: Growth inhibition of human HT-29 cells assessed as cell growth at 10^-5 M after 48 hrs by sulforhodamine B assay relative to control; assay type: functional; settings: HT-29, 48 h, read-out: Activity; in short: as §1
[14] = system: HCT-15; assay: Growth inhibition of human HCT15 cells assessed as cell growth at 10^-5 M after 48 hrs by sulforhodamine B assay relative to control; assay type: functional; settings: HCT-15, 48 h, read-out: Activity; in short: as §1
[15] = system: NCI-H460; assay: Growth inhibition of human NCI-H460 cells assessed as cell growth at 10^-5 M after 48 hrs by sulforhodamine B assay relative to control; assay type: functional; settings: NCI-H460, 48 h, read-out: Activity; in short: as §1
[16] = system: HOP-62; assay: Growth inhibition of human HOP62 cells assessed as cell growth at 10^-5 M after 48 hrs by sulforhodamine B assay relative to control; assay type: functional; settings: HOP-62, 48 h, read-out: Activity; in short: as §1
[17] = system: SR; assay: Growth inhibition of human SR cells assessed as cell growth at 10^-5 M after 48 hrs by sulforhodamine B assay relative to control; assay type: functional; settings: read-out: Activity; in short: as §2
[18] = target: Thymidylate synthase (Homo sapiens, UniProt P04818); assay: Inhibition of human thymidylate synthase
[19] = target: Epidermal growth factor receptor (Homo sapiens, UniProt P00533); assay: Inhibition of human EGFR
[20] = target: T1, Cathepsin K (Homo sapiens, UniProt P43235); assay: Inhibition of human cathepsin K
T1 sequence (P43235 whole entry): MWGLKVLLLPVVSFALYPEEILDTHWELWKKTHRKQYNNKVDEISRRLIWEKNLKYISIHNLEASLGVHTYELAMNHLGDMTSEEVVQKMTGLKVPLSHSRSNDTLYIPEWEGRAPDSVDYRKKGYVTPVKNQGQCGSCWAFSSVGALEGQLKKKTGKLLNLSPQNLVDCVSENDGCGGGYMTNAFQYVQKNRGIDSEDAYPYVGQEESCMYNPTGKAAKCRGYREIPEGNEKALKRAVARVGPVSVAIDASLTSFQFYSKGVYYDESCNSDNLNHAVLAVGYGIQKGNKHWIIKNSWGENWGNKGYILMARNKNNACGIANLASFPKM

[21] = system: T47D; assay: Growth inhibition of human T47D cells assessed as cell growth at 10^-5 M after 48 hrs by sulforhodamine B assay relative to control; assay type: functional; settings: read-out: Activity; in short: as §2
[22] = system: BT-549; assay: Growth inhibition of human BT549 cells assessed as cell growth at 10^-5 M after 48 hrs by sulforhodamine B assay relative to control; assay type: functional; settings: BT-549, 48 h, read-out: Activity; in short: as §1
[23] = system: MCF7; assay: Growth inhibition of human MCF7 cells assessed as cell growth at 10^-5 M after 48 hrs by sulforhodamine B assay relative to control; assay type: functional; settings: MCF7, 48 h, read-out: Activity; in short: as §1
[24] = system: PC-3; assay: Growth inhibition of human PC3 cells assessed as cell growth at 10^-5 M after 48 hrs by sulforhodamine B assay relative to control; assay type: functional; settings: PC-3, 48 h, read-out: Activity; in short: as §1
[25] = system: SN12C; assay: Growth inhibition of human SN12C cells assessed as cell growth at 10^-5 M after 48 hrs by sulforhodamine B assay relative to control; assay type: functional; settings: read-out: Activity; in short: as §1
[26] = system: TK-10; assay: Growth inhibition of human TK10 cells assessed as cell growth at 10^-5 M after 48 hrs by sulforhodamine B assay relative to control; assay type: functional; settings: TK-10, 48 h, read-out: Activity; in short: as §2
[27] = system: RXF 393; assay: Growth inhibition of human RXF393 cells assessed as cell growth at 10^-5 M after 48 hrs by sulforhodamine B assay relative to control; assay type: functional; settings: RXF 393, 48 h, read-out: Activity; in short: as §1

Thymidylate synthase, sequence (P04818 whole entry): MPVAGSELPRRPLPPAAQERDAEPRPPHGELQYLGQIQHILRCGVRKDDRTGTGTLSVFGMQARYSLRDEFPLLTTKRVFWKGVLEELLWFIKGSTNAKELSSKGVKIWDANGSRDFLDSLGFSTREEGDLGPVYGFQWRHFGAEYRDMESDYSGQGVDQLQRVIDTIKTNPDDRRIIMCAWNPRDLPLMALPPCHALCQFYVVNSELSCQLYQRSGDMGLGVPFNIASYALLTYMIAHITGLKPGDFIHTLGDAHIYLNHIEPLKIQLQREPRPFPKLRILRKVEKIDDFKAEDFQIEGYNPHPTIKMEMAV
Epidermal growth factor receptor, sequence (P00533 whole entry): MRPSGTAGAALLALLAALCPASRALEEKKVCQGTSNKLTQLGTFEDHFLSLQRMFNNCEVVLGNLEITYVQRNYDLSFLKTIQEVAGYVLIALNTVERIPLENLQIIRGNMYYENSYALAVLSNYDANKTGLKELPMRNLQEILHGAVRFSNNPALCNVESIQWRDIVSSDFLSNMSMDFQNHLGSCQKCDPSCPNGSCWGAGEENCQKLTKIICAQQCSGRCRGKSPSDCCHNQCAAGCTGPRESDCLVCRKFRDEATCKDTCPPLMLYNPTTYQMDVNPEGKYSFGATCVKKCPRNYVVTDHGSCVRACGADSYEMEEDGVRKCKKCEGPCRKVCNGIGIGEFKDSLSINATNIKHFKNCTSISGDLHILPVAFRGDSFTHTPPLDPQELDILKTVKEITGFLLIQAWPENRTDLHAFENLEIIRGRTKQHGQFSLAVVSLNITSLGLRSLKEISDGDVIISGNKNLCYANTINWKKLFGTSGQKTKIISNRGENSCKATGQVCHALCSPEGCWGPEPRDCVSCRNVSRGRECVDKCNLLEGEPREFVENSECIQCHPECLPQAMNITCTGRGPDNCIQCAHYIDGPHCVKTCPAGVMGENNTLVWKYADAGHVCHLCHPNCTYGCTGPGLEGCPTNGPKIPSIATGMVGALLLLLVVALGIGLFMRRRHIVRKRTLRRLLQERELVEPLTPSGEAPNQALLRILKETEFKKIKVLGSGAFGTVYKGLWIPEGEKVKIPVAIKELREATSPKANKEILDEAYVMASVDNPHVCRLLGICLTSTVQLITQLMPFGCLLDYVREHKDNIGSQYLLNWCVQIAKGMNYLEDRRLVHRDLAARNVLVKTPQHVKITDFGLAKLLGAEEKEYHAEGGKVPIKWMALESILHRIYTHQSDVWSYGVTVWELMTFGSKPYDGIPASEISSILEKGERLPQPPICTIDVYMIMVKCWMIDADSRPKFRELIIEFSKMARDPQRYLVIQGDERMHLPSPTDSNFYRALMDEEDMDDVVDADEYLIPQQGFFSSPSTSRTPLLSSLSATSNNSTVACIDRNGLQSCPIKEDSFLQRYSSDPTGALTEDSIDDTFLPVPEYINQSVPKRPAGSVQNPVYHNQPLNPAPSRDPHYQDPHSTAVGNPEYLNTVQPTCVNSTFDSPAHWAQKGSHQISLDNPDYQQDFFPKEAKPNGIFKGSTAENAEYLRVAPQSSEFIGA

| Structure (SMILES) | growth at 10 µM [1] [%] | growth at 10 µM [2] [%] | growth at 10 µM [3] [%] | growth at 10 µM [4] [%] | growth at 10 µM [5] [%] | growth at 10 µM [6] [%] | growth at 10 µM [7] [%] | growth at 10 µM [8] [%] | growth at 10 µM [9] [%] | growth at 10 µM [10] [%] | growth at 10 µM [11] [%] | growth at 10 µM [12] [%] | growth at 10 µM [13] [%] | growth at 10 µM [14] [%] | growth at 10 µM [15] [%] | growth at 10 µM [16] [%] | growth at 10 µM [17] [%] | Ki [18] [µM] | Ki [19] [µM] | Ki [20] [µM] | also measured |
| --- | --- | --- | --- | --- | --- | --- | --- | --- | --- | --- | --- | --- | --- | --- | --- | --- | --- | --- | --- | --- | --- |
| Cc1ccc(-c2csc(=N)n2CC(=O)N2CCN(c3ccccc3)CC2)cc1 | 92.6 | 89.2 | 110 | 106 | 88.2 | 100 | 117 | 108 | 118 | 95.8 | 96.6 | 105 | 111 | 104 | 105 | 111 | 98.8 | 5.6 | 2.97 | 10.8 | growth at 10 µM [21]: 78%; growth at 10 µM [22]: 92.6%; growth at 10 µM [23]: 81.4%; growth at 10 µM [24]: 82.1%; growth at 10 µM [25]: 85.2%; growth at 10 µM [26]: 140%; growth at 10 µM [27]: 97.3% |
| N=c1scc(-c2ccc(Cl)cc2)n1CC(=O)N1CCN(c2ccccc2)CC1 | 84.9 | 109 | 93.8 | 105 | 91.9 | 98.6 | 79 | 99.7 | 107 | 78.4 | 100 | 104 | 92.9 | 96.8 | 101 | 109 | 88 | 5.09 | 5.82 | 11.1 | growth at 10 µM [21]: 88.9%; growth at 10 µM [22]: 102%; growth at 10 µM [23]: 90.8%; growth at 10 µM [24]: 81.8%; growth at 10 µM [25]: 99.8%; growth at 10 µM [26]: 87.2%; growth at 10 µM [27]: 98.8% |
| N=c1scc(-c2ccccc2)n1CC(=O)N1CCN(c2ccccc2)CC1 | 87.2 | 94.5 | 94.1 | 108 | 94.8 | 98.8 | 104 | 101 | 94.2 | 74.6 | 98.6 | 101 | 106 | 97 | 96.4 | 96.6 | 89.9 | 1.36 | 4.68 | 11.6 | growth at 10 µM [21]: 91.2%; growth at 10 µM [22]: 95.5%; growth at 10 µM [23]: 95.3%; growth at 10 µM [24]: 72.3%; growth at 10 µM [25]: 101%; growth at 10 µM [26]: 127%; growth at 10 µM [27]: 107% |
| CC(=O)N1CCN(C(=O)Cn2c(-c3ccc(C)cc3)csc2=N)CC1 | 80.6 | 103 | 122 | 102 | 92.1 | 98.9 | 113 | 97.9 | 121 | 82.3 | 100 | 97.6 | 105 | 90.6 | 103 | 101 | 81.3 | 3.65 | 6.09 | 24 | growth at 10 µM [21]: 73.4%; growth at 10 µM [22]: 104%; growth at 10 µM [23]: 88.9%; growth at 10 µM [24]: 65.2%; growth at 10 µM [25]: 87.4%; growth at 10 µM [26]: 121%; growth at 10 µM [27]: 94.8% |
| CC(=O)N1CCN(C(=O)Cn2c(-c3ccc(Cl)cc3)csc2=N)CC1 | 67.7 | 92.4 | 101 | 91 | 86.4 | 90.8 | 95.7 | 95.1 | 133 | 74.4 | 84.2 | 106 | 85.8 | 86.5 | 101 | 93.4 | 74.7 | 11.3 | 8.58 | 24.2 | growth at 10 µM [21]: 79%; growth at 10 µM [22]: 89.9%; growth at 10 µM [23]: 84.5%; growth at 10 µM [24]: 81.6%; growth at 10 µM [25]: 88.6%; growth at 10 µM [26]: 82.1%; growth at 10 µM [27]: 100% |
